Measured values pooled from the literature.
Lines come from different studies, so protocols differ.
BRAF: Serine/threonine-protein kinase B-raf (BRAF, Homo sapiens, UniProt P15056)
ELANE: Neutrophil elastase (ELANE, Homo sapiens, UniProt P08246)
RXFP3: Relaxin-3 receptor 1 (RXFP3, Homo sapiens, UniProt Q9NSD7)
Delta-aminolevulinic acid dehydratase C162A/K59N: Delta-aminolevulinic acid dehydratase (Homo sapiens, UniProt P13716, C162A/K59N)

For `O=C(Nc1ccc(Cl)c(Cl)c1)N1CCC(n2c(=O)[nH]c3c(Br)cccc32)CC1`, the IC50 was over 100000 nM (SMUG1 (Homo sapiens, UniProt Q53HV7); enzyme activity; inhibitor).
`Oc1ccc(-c2nc(-c3ccncc3)c(-c3ccc(F)cc3)[nH]2)cc1` has an IC50 of 1130 nM (BRAF; cell-free assay; inhibitor).
`COc1ccc2c(c1)OC1Oc3cc(O)c(CC=C(C)C)c(O)c3C(=O)C21O` (centres unmarked) has an IC50 of 91000 nM (Beta-secretase 1 (BACE1, Homo sapiens, UniProt P56817); enzyme activity; inhibitor).
The IC50 of `Cc1ncsc1-c1ccc(CNC(=O)[C@@H]2C[C@@H](O)CN2C(=O)[C@@H](NC(=O)C2(F)CC2)C(C)(C)C)c(OCCOCCOCCN2CCN(c3cc(-c4ccccc4O)nnc3N)CC2)c1` is reported as 2400 nM (SWI/SNF-related matrix-associated actin-dependent regulator of chromatin subfamily A member 2, bromodomain (SMARCA2, Homo sapiens, UniProt P51531); ligand displacement; TR-FRET).
`Cc1cccc(C(=O)Oc2cnnc3ccc([N+](=O)[O-])cc23)c1` gave an IC50 of 590 nM (ELANE; enzyme activity; inhibitor; fluorescence).
`O=C(Nc1ccc(-c2nc(-c3ccc(C(F)(F)F)cc3)no2)cc1)C1CC(=O)N(Cc2cccnc2)C1` (centres unmarked) has an IC50 of 2170 nM (RXFP3; cAMP; antagonist; TR-FRET).
The IC50 of `CC(C)(C)n1nc(-c2cnc3cc(OC4CC4)ccc3c2)c(C(N)=O)c1N` is reported as over 10000 nM (BRAF; cell-free assay).
`O=C(Nc1ccc(-c2nc(-c3ccccc3)no2)cc1)C1CC(=O)N(Cc2cccnc2)C1` (centres unmarked) gave an IC50 of 7690 nM (RXFP3; cAMP; antagonist; TR-FRET).
With `C=CC(=O)Nc1cc(Nc2nccc(Nc3cc(Cl)c(F)cc3C(C)(C)O)n2)c(OC)cc1N1CC[C@@H](N(C)C)C1` the IC50 was 937 nM (Proto-oncogene tyrosine-protein kinase ROS (ROS1, Homo sapiens, UniProt P08922); enzyme activity; inhibitor; with preincubation).
For `Cc1c(Cl)cccc1Nc1ccccc1C(=O)O`, the IC50 was 2100 nM (Delta-aminolevulinic acid dehydratase C162A/K59N; enzyme activity; inhibitor; absorbance; pH 8; with preincubation).
For `COc1ccc2c(Oc3ccc4c(C(=O)Nc5ccccc5N)cccc4c3)ccnc2c1`, the IC50 was over 500 nM (BRAF; enzyme activity; inhibitor).
`CN1CCCN=C1/C=C/c1cccc(O)c1` has an IC50 of 18000 nM (Delta-aminolevulinic acid dehydratase C162A/K59N; enzyme activity; inhibitor; absorbance; pH 8; with preincubation).
With `CN1CCN(c2ccc(Nc3ncc4cc(C#N)c(=O)n(C5CCCC5)c4n3)cc2)CC1` the IC50 was over 10000 nM (Maternal embryonic leucine zipper kinase (MELK, Homo sapiens, UniProt Q14680); enzyme activity; inhibitor).
With `CCCS(=O)(=O)Nc1ccc(F)c(C(=O)c2c[nH]c3ncc(-c4ccc(CNC(=O)COCC(=O)NCc5ccc(-c6cnc7[nH]cc(C(=O)c8c(F)ccc(NS(=O)(=O)CCC)c8F)c7c6)cc5)cc4)cc23)c1F` the IC50 was about 464 nM (Serine/threonine-protein kinase B-raf (BRAF, Homo sapiens, UniProt P15056, Q461A/V600E); enzyme activity; inhibitor; ELISA).
For `C=C(Cl)C(=O)Nc1cc(Nc2nc(Nc3cnn(C)c3)c3sccc3n2)c(OC)cc1N1CCN(C)CC1`, the IC50 was over 1000 nM (Epidermal growth factor receptor (EGFR, Homo sapiens, UniProt P00533, C797S/L858R/T790M); enzyme activity; inhibitor; ELISA).
For `O=C(N/N=C/CN1CCCCC1)Nc1cc2c(Nc3ccc(F)c(Cl)c3)ncnc2cc1O[C@H]1CCOC1`, the IC50 was 8.6 nM (Epidermal growth factor receptor (EGFR, Homo sapiens, UniProt P00533, L858R/T790M); enzyme activity; inhibitor).
For `O=C(O)C1=CC(=C(c2ccc(O)c(C(=O)O)c2)c2ccc(O)c(C(=O)O)c2)C=CC1=O`, the IC50 was 99 nM (DNA polymerase iota (Homo sapiens, UniProt Q9UNA4); enzyme activity; inhibitor).
With `C=CC(=O)Nc1cc(Nc2nccc(-c3cn(C4CC4)c4ccccc34)n2)c(OC)cc1N(C)CCN(C)C` the IC50 was 3.39 nM (Epidermal growth factor receptor (EGFR, Homo sapiens, UniProt P00533); enzyme activity; inhibitor; TR-FRET).
The IC50 of `Cc1cccc(C(=O)n2ncc(=O)c3cc([N+](=O)[O-])ccc32)c1` is reported as 260 nM (ELANE; enzyme activity; inhibitor; fluorescence).
`CC(=O)N[C@H]1CSSC[C@@H](C(=O)N[C@H](Cc2c[nH]c3ccccc23)C(N)=O)NC(=O)[C@@H](Cc2ccccc2)NC(=O)[C@H](CCCNC(=N)N)NC1=O` has an IC50 of over 5000 nM (Melanocortin receptor 3 (MC3R, Homo sapiens, UniProt P41968); ligand displacement; radioligand).
